Source: PubChem BioAssay AID624363 (Broad Institute, 2012)
Where “and” joins values, the source holds several entries; their conditions need not be identical. Equal entries are not always repeated. Calls of active or inactive are those of the source.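 How the source made its calls: active means in every test run, a falling-signal curve whose half-maximal concentration is at most twice the top tested dose; inconclusive means runs disagree, flat fit at 30 to 70% inhibition, or poor fit; inactive means every test run inactive.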

Assays:
[1] = MITF transcriptional activity inhibition, TRPM1 luciferase – cell-based, SK-MEL-5, dry powder, set 5, dose response (AID 624363); conditions: SK-MEL-5 TRPM1 promoter luciferase reporter, 24 h; at 35 µM (top of the series)
Outline: (§1)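 Material: SK-MEL-5 melanoma line with stable TRPM1 promoter–luciferase reporter; Input: 2000 reporter cells per well; Buffer or medium: phenol red-free DMEM supplemented with 10% FBS; Incubation: 24 h compound treatment, 37 °C; Detection: SteadyGlo luciferase luminescence after 5 min at room temperature; Control set: parthenolide 27 µM positive control.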

[2] = system: SK-MEL-5 TRPM1 promoter luciferase reporter, 24 h; experiment: as above
Outline: as §1

Row | SMILES | activity change, negative = inhibition [1] | AC50 [2]
1 | O=C(NC1=C(c2ccc(Oc3ccccc3)cc2)C(=O)c2ccccc2C1=O)c1ccccc1 | -5.77% (inactive) | –
2 | O=C(NC1=C(N2CCN(c3ccccc3)CC2)C(=O)c2ccccc2C1=O)c1ccccc1 | -32.8% (inactive) | –
3 | C=CCNC1=C(NCC=C)C(=O)c2ccccc2C1=O | -12.8% (inactive) | –
4 | COc1ccc(C2=C(NC(=O)c3ccc4ccccc4c3)C(=O)c3ccccc3C2=O)cc1 | -15.2% (inactive) | –
5 | CCN1CCN(C2=C(NS(=O)(=O)c3ccc(Br)s3)C(=O)c3ccccc3C2=O)CC1 | – | 3.89 µM
6 | CCN1CCN(C2=C(NC(=O)c3ccccc3)C(=O)c3ccccc3C2=O)CC1 | – | 0.783 µM
7 | O=C1C(NS(=O)(=O)c2cccs2)=C(N2CCCCC2)C(=O)c2ccccc21 | – | 22.1 µM
8 | C=CCNC1=C(NS(=O)(=O)c2cccs2)C(=O)c2ccccc2C1=O | – | 14.2 µM
9 | COc1ccc(C(=O)NC2=C(c3ccccc3)C(=O)c3ccccc3C2=O)cc1 | – | 14.4 µM
10 | O=C1C(Nc2ccccc2)=C(N2CCSCC2)C(=O)c2ccccc21 | – | 9.7 µM
11 | CC(=O)N(C)C1=C(N2CCOCC2)C(=O)c2ccccc2C1=O | – | 2.45 µM
12 | O=C1C(Nc2ccccc2)=C(N2CCOCC2)C(=O)c2ccccc21 | – | 12.8 µM and 7.07 µM
13 | CCN1CCN(C2=C(Nc3ccccc3)C(=O)c3ccccc3C2=O)CC1 | – | 0.809 µM
14 | COC1=C(NS(=O)(=O)c2ccc(Br)cc2)C(=O)c2ccccc2C1=O | – | 7.22 µM
15 | O=C(NC1=C(Cl)C(=O)c2ccccc2C1=O)c1ccccc1 | – | 0.806 µM
16 | COc1cccc(C2=C(NC(=O)c3ccccc3)C(=O)c3ccccc3C2=O)c1 | – | 16.6 µM
17 | CNC1=CC(=O)c2ccccc2C1=O | – | 9.17 µM
18 | O=C(NC1=C(c2ccc(OC(F)(F)F)cc2)C(=O)c2ccccc2C1=O)c1ccccc1 | – | 18.9 µM

Row | SMILES | activity change, negative = inhibition [1] | AC50 [2]
19 | NC1=C(c2ccc(OC(F)(F)F)cc2)C(=O)c2ccccc2C1=O | – | 20.4 µM
20 | O=C1C=C(NS(=O)(=O)c2ccc(Br)cc2)C(=O)c2ccccc21 | – | 9.16 µM
21 | COC1=C(NS(=O)(=O)c2cccs2)C(=O)c2ccccc2C1=O | – | 17.5 µM
22 | O=C1C(NS(=O)(=O)c2ccc(Br)cc2)=C(N2CCN(c3ccccc3)CC2)C(=O)c2ccccc21 | -44.3% (inactive) | –
23 | NC1=C(NS(=O)(=O)c2ccc(Br)s2)C(=O)c2ccccc2C1=O | – | 17.5 µM
24 | C=CCNC1=C(N2CCCCC2)C(=O)c2ccccc2C1=O | – | 0.983 µM
25 | C[C@@H](NC1=C(Nc2ccccc2)C(=O)c2ccccc2C1=O)c1ccccc1 | – | 13.4 µM
26 | CN1CCN(C2=C(Nc3ccccc3)C(=O)c3ccccc3C2=O)CC1 | – | 7.78 µM
27 | NC1=C(NS(=O)(=O)c2ccccc2)C(=O)c2ccccc2C1=O | – | 4.31 µM
28 | CCN1c2ccccc2NC2N=C(OC)C(c3ccccc3)C21 (stereo unspecified) | – | 3.74 µM
29 | COc1ccc(C2=C(NC(=O)c3ccc(OC)cc3-c3cccc(OC)c3)C(=O)c3ccccc3C2=O)cc1 | -14.7% (inactive) | –
30 | O=C(NC1=C(c2ccc(OC(F)(F)F)cc2)C(=O)c2ccccc2C1=O)c1ccc(Br)cc1 | – | 25 µM
31 | C=CCNC1=C(N2CCN(C)CC2)C(=O)c2ccccc2C1=O | – | 3.89 µM
32 | O=C1C(NS(=O)(=O)c2ccc(Br)cc2)=C(N2CCOCC2)C(=O)c2ccccc21 | – | 14.4 µM
33 | O=C1C(NS(=O)(=O)c2cccs2)=C(N2CCOCC2)C(=O)c2ccccc21 | – | 12.4 µM
34 | COc1ccc(C2=C(NC(C)=O)C(=O)c3ccccc3C2=O)cc1 | – | 4.84 µM
35 | O=C1C=C(Nc2ccccc2)C(=O)c2ccccc21 | – | 4.02 µM and 5.21 µM
36 | COC1=C(Nc2ccccc2)C(=O)c2ccccc2C1=O | – | 2.69 µM
